Calls of active or inactive are those of the source. The calls are words filed in the database; no cut-off is given here.
Key:
Daoy [1] = assay: Anti-proliferative activity against human Daoy cells assessed as reduction in cell viability incubated for 120 hrs by MTT assay; format: functional, cell-based
Procedure, shortened: (§1)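 Cells seeded in triplicate at 2 × 10^3 per well and allowed to adhere for 24h. JQ1 was given as serial dilutions in full medium, 1nM-6µM, from a 10 mM DMSO stock. Viability was read by MTT at each time point and IC50 derived from dose-response curves. Culture media were RPMI 1640/10% FCS for HD-MB3 (plus 1% NEAA), ONS-76, Daoy and UW-228, and EMEM/10% FCS for D-283 and D-341.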

ONS-76 [2] = assay: Anti-proliferative activity against human ONS-76 cells assessed as reduction in cell viability incubated for 120 hrs by MTT assay; format: functional, cell-based; conditions: ONS-76, 120 h; procedure, shortened: as §1
UW228 [3] = assay: Anti-proliferative activity against human UW228 cells assessed as reduction in cell viability incubated for 48 hrs by MTT assay; format: functional, cell-based; conditions: UW228, 48 h; procedure, shortened: as §1
D341 cell line [4] = assay: Anti-proliferative activity against human D341 cells assessed as reduction in cell viability incubated for 72 hrs by MTT assay; format: functional, cell-based; conditions: D341, 72 h; procedure, shortened: as §1
D341 cell line [5] = assay: Anti-proliferative activity against human D341 cells assessed as reduction in cell viability incubated for 96 hrs by MTT assay; format: functional, cell-based; conditions: D341, 96 h; procedure, shortened: as §1
D283 Med [6] = assay: Anti-proliferative activity against human D283 cells assessed as reduction in cell viability incubated for 72 hrs by MTT assay; format: functional, cell-based; procedure, shortened: as §1
D283 Med [7] = assay: Induction of apoptosis in human D283 cells assessed as increase in population of cells in sub-G1 phase at 500 nM incubated for 72 hrs by ELISA; format: functional, cell-based
Daoy [8] = assay: Induction of apoptosis in human Daoy cells assessed as increase in population of cells in sub-G1 phase at 500 nM incubated for 72 hrs by ELISA; format: functional, cell-based
ONS-76 [9] = assay: Induction of apoptosis in human ONS-76 cells assessed as increase in population of cells in sub-G1 phase at 500 nM incubated for 72 hrs by ELISA; format: functional, cell-based
Procedure, shortened: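 Cell death ELISA on ONS-76 or UW-228 cells seeded 2 × 10^3 per well in triplicate and allowed 24h to adhere. Treated with 500 nM JQ1 or DMSO for 72h, then apoptotic cell death measured by Cell Death Detection ELISA per kit protocol. Experiments repeated at least 3 times.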

HD-MB03 [10] = assay: Induction of apoptosis in human HD-MB03 cells assessed as increase in population of cells in sub-G1 phase at 500 nM incubated for 72 hrs by ELISA; format: functional, cell-based
UW228 [11] = assay: Induction of apoptosis in human UW228 cells assessed as increase in population of cells in G1 phase at 500 nM incubated for 72 hrs by ELISA; format: functional, cell-based
Daoy [12] = assay: Induction of apoptosis in human Daoy cells assessed as increase in population of cells in sub-G1 phase at 500 nM incubated for 72 hrs by flow cytometry; format: functional, cell-based
Procedure, shortened: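 Cells were cultured with 500 nM JQ1 or DMSO control, trypsinised and washed 3 times in PBS. DNA was stained with propidium iodide for 15 min and DNA content analysed by flow cytometry to give G1 and sub-G1 fractions.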

ONS-76 [13] = assay: Induction of apoptosis in human ONS-76 cells assessed as increase in population of cells in G1 phase at 500 nM incubated for 72 hrs by flow cytometry; format: functional, cell-based
HD-MB03 [14] = assay: Induction of senescence in human HD-MB03 cells assessed as increase in population of cells in G1 phase at 500 nM incubated for 72 hrs by fluorometric SA-beta-gal activity assay; format: functional, cell-based
Procedure, shortened: (§2)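 Senescence read as fluorometric SA-β-gal activity. Cells seeded 2 × 10^3 per well in triplicate and allowed 24h to adhere, then exposed to 500 nM JQ1 or DMSO control for 72h. Assayed per kit protocol. Experiments repeated at least 3 times.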

Daoy [15] = assay: Induction of senescence in human Daoy cells assessed as increase in population of cells in G1 phase at 500 nM incubated for 72 hrs by fluorometric SA-beta-gal activity assay; format: functional, cell-based; procedure, shortened: as §2
UW228 [16] = assay: Induction of senescence in human UW228 cells assessed as increase in population of cells in G1 phase at 500 nM incubated for 72 hrs by fluorometric SA-beta-gal activity assay; format: functional, cell-based; procedure, shortened: as §2
D283 Med [17] = assay: Induction of senescence in human D283 cells assessed as increase in population of cells in G1 phase at 500 nM incubated for 72 hrs by fluorometric SA-beta-gal activity assay; format: functional, cell-based; procedure, shortened: as §2
ONS-76 [18] = assay: Antiproliferative activity against human ONS-76 cells at 500 nM incubated for 72 hrs by BrdU ELISA method; format: functional, cell-based
Procedure, shortened: (§3)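 Cells seeded in triplicate at 2 × 10^3 per well with 24h adherence, then treated with 500 nM JQ1 or DMSO control for 72h. Proliferation was measured by BrdU incorporation ELISA. Experiments were run independently at least 3 times.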

UW228 [19] = assay: Antiproliferative activity against human UW228 cells at 500 nM incubated for 72 hrs by BrdU ELISA method; format: functional, cell-based; procedure, shortened: as §3
D283 Med [20] = assay: Antiproliferative activity against human D283 cells at 500 nM incubated for 72 hrs by BrdU ELISA method; format: functional, cell-based; procedure, shortened: as §3
Mus musculus = assay: […] of cell proliferation in female athymic (nu/nu) mouse xenografted with human HD-MB03 cells as reduction in number of proliferating cells in tumor at 50 mg/kg, ip administered at 0, 12, 24 and 36 hrs over 2-day course by immunostaining and hematoxylin-eosin staining; format: functional, organism-based
Procedure, shortened: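 HD-MB3 cells in Matrigel (2 × 10^7) injected subcutaneously into the left flank of 4-week-old female nu/nu mice. Given JQ1 50 mg/kg i.p. or DMSO vehicle at 0, 12, 24 and 36h; killed 4h after the last dose. Fixed 5 µm tumour sections underwent pH 6.0 retrieval and Ki67 (1:25) immunostaining with H&E; positive cells quantified, 3 tumours per group.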

[21] = molecular target: Bromodomain-containing protein 4 (Homo sapiens) (UniProt O60885); conditions: HD-MB03, dose 500.0 nM, time 24.0 hrs
[22] = molecular target: Bromodomain-containing protein 4 (Homo sapiens) (UniProt O60885); conditions: Daoy, dose 500.0 nM, time 24.0 hrs
[23] = molecular target: Bromodomain-containing protein 4 (Homo sapiens) (UniProt O60885); conditions: D341 cell line, dose 500.0 nM, time 24.0 hrs
[24] = molecular target: Bromodomain-containing protein 4 (Homo sapiens) (UniProt O60885); conditions: ONS-76, dose 500.0 nM, time 72.0 hrs
[25] = molecular target: Bromodomain-containing protein 4 (Homo sapiens) (UniProt O60885); conditions: HD-MB03, dose 500.0 nM, time 6-24 hrs
[26] = molecular target: Bromodomain-containing protein 4 (Homo sapiens) (UniProt O60885); conditions: HD-MB03, dose 500.0 nM, time 96.0 hrs
[27] = molecular target: Bromodomain-containing protein 4 (Homo sapiens) (UniProt O60885); conditions: HD-MB03, dose 500.0 nM, time 72.0 hrs

Cc1sc2c(c1C)C(c1ccc(Cl)cc1)=N[C@@H](CC(=O)OC(C)(C)C)c1nnc(C)n1-2
IC50 (Daoy [1]): 544 nM
IC50 (ONS-76 [2]): 123 nM
IC50 (UW228 [3]): > 1000 nM
IC50 (D341 cell line [4]): 244 nM
IC50 (D341 cell line [5]): 157 nM
IC50 (D283 Med [6]): 477 nM
Activity (D283 Med [7]): Active
Activity (Daoy [8]): Active
Activity (ONS-76 [9]): Active
Activity (HD-MB03 [10]): Active
Activity (UW228 [11]): Active
Activity (Daoy [12]): Active
Activity (ONS-76 [13]): Active
Activity (HD-MB03 [14]): Active
Activity (Daoy [15]): Active
Activity (UW228 [16]): Active
Activity (D283 Med [17]): Active
Activity (ONS-76 [18]): Active
Activity (UW228 [19]): Active
Activity (D283 Med [20]): Active
Activity (Mus musculus): Active
inhibition [21]: > 80%
inhibition [22]: Active
inhibition [23]: Active
inhibition [24]: Active
inhibition [25]: Active
inhibition [26]: inactive
inhibition [27]: 10%
